From ChEMBL document CHEMBL5214995, “Orally Bioavailable Quinoxaline Inhibitors of 15-Prostaglandin Dehydrogenase (15-PGDH) Promote Tissue Repair and Regeneration” (J Med Chem, 2022)
In brackets after ≈: the same amount, converted by molar mass. Blank lines part the entries; values can stand above or below the molecule they belong to. Activity calls are given as the source filed them. The rule behind the calls is not given here.

Columns and labels:
[1] = Aqueous solubility of the compound under shaking condition by LC-MS/MS analysis; format: physicochemical; settings: buffer
Colon [2] = test: In vivo activation of PGE2 in C57BL/6J mouse colon tissue assessed as increase in PGE2 level at 2.5 mg/kg,ip measured after 3 hrs by ELISA; format: functional, organism-based
Summary of the method: (§1)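 Female C57bl/6J mice aged 8-9 weeks were dosed IP and euthanised 3 h later. Colon and lung were rinsed in ice-cold PBS with indomethacin (5.6 µg/ml), snap-frozen, pulverised, homogenised in cold PBS/indomethacin, sonicated on ice and centrifuged. PGE2 in the supernatant was measured by ELISA in triplicate and normalised to BCA protein as ng PGE2/mg protein.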

Lung [3] = test: In vivo activation of PGE2 in C57BL/6J mouse lung tissue assessed as increase in PGE2 level at 5 mg/kg,ip measured after 3 hrs by ELISA; format: functional, organism-based; summary of the method: as §1
[4] = AUC in CD-1 mouse at 10 mg/kg,ip measured upto 1440 mins by LC-MS/MS analysis; format: ADME, organism-based; design: time < 1440 min, dose 10 mg/kg, route ip; settings: in vivo; for AUC: mouse, 24 h
Summary of the method: (§2)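 Female CD1 mice were given a single 10 mg/kg IP dose. […] Plasma was extracted with methanol/0.15% formic acid containing N-benzylbenzamide internal standard and analysed by LC-MS/MS against spiked blank-plasma standards. Cmax and AUC were derived by noncompartmental analysis.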

Colon [5] = test: animal or person; settings: Mus musculus, C57BL/6J, po, 1.5 h, read-out: INH
Mus musculus [6] = test: […] activity against bone marrow transplanted mouse model assessed as increase in total WBC repopulation at 10 mg/kg,ip bid measured by flow cytometry after 15 days post-transplant recovery period; format: functional, organism-based; settings: time 15.0 day
Mus musculus [7] = test: Protection against DSS-induced acute ulcerative colitis in […] mouse assessed as increase in colon length at 10 mg/kg,ip measured from 8 to 12 days of administration; format: functional, organism-based; settings: time 8-12 day
Mus musculus [8] = test: […] activity against bone marrow transplanted mouse model assessed as increase in RBC repopulation at 10 mg/kg,ip bid measured by flow cytometry after 15 days post-transplant recovery period; format: functional, organism-based; settings: Erythrocyte, time 15.0 day
Mus musculus [9] = test: Protection against DSS-induced acute ulcerative colitis in […] mouse assessed as decrease in cryptitis score at 40 mg/kg,po measured after 12 days of administration; format: functional, organism-based; settings: time 12.0 day
[10] = Cmax in CD-1 mouse at 10 mg/kg,po measured upto 1440 mins by LC-MS/MS analysis; format: ADME, organism-based; design: dose 10 mg/kg, time < 1440 min, route po; settings: in vivo, 24 h
Summary of the method: (§3)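 Female CD1 mice received a single 10 mg/kg PO or 5 mg/kg IV dose in 10% DMSO, 25% PEG400, 1% Tween-80 and 64% D5W (pH 7.4). Groups of three were killed at 0–1440 min, with blood taken by cardiac puncture into ACD. Plasma was extracted into methanol with formic acid and internal standard, and drug was quantified by LC-MS/MS against spiked blank-plasma standards. Cmax and AUC came from noncompartmental analysis.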

Colon [11] = test: animal or person; settings: Mus musculus, C57BL/6J, po, 0.5 h, read-out: INH
[12] = Oral bioavailability in CD-1 mouse at 10 mg/kg measured upto 1440 mins by LC-MS/MS analysis; format: ADME, organism-based; settings: in vivo, 24 h; summary of the method: as §3
Lung [13] = test: In vivo activation of PGE2 in C57BL/6J mouse lung tissue assessed as increase in PGE2 level at 2.5 mg/kg,ip measured after 3 hrs by ELISA; format: functional, organism-based; summary of the method: as §1
[14] = Apparent permeability of the compound from basolateral to apical side in human Caco-2 cells measured upto 120 mins by LC-MS/MS analysis; format: ADME, cell-based; settings: caco-2, 2 h
Summary of the method: (§4)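 Caco-2 cells were grown three weeks on 12-well Transwells in DMEM with 20% FBS and supplements, then washed in HBSS with Ca/Mg and 0.5% FBS. Monolayers were used only if TEER exceeded 800 Ωcm², and TEER was rechecked after the assay.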

[15] = Apparent permeability of the compound from apical to basolateral side in human Caco-2 cells measured upto 120 mins by LC-MS/MS analysis; format: ADME, cell-based; settings: caco-2, 2 h; summary of the method: as §4
[16] = AUC in CD-1 mouse at 10 mg/kg,po measured upto 1440 mins by LC-MS/MS analysis; format: ADME, organism-based; design: time < 1440 min, dose 10 mg/kg, route po; settings: in vivo, 24 h; summary of the method: as §3
[17] = AUC in CD-1 mouse at 5 mg/kg,iv measured upto 1440 mins by LC-MS/MS analysis; format: ADME, organism-based; design: dose 5 mg/kg, time < 1440 min, route iv; settings: in vivo, 24 h; summary of the method: as §3
[18] = Cmax in CD-1 mouse at 10 mg/kg,ip measured upto 1440 mins by LC-MS/MS analysis; format: ADME, organism-based; design: time < 1440 min, dose 10 mg/kg, route ip; settings: in vivo; summary of the method: as §2
Mus musculus [19] = test: Protection against DSS-induced acute ulcerative colitis in […] mouse assessed as increase in body weight at 10 mg/kg,ip measured from 7 to 12 days of administration; format: functional, organism-based; settings: time 7-12 day
Mus musculus [20] = test: Protection against DSS-induced acute ulcerative colitis in […] mouse assessed as decrease in cryptitis score at 10 mg/kg,ip measured after 12 days of administration; format: functional, organism-based; settings: time 12.0 day
Mus musculus [21] = test: Protection against DSS-induced acute ulcerative colitis in […] mouse assessed as increase in body weight at 40 mg/kg,po measured upto 12 days of administration; format: functional, organism-based; settings: time <= 12.0 day
Mus musculus [22] = test: Protection against DSS-induced acute ulcerative colitis in […] mouse assessed as increase in colon length at 40 mg/kg,po measured after 12 days of administration; format: functional, organism-based; settings: time 12.0 day
Colon [23] = test: In vivo activation of PGE2 in C57BL/6J mouse colon tissue assessed as increase in PGE2 level at 5 mg/kg,ip measured after 3 hrs by ELISA; format: functional, organism-based; summary of the method: as §1
[24] = Cmax in CD-1 mouse at 5 mg/kg,iv measured upto 1440 mins by LC-MS/MS analysis; format: ADME, organism-based; design: dose 5 mg/kg, time < 1440 min, route iv; settings: in vivo, 24 h; summary of the method: as §3

SMILES: Cn1ccc2cc(-c3cnc4ccc(C(=O)N5CCCCC5)cc4n3)ccc2c1=O
- solubility thermodynamic [1]: 56 µg/mL (≈ 141 µM)
- Activity (Colon [2]): Active
- Activity (Lung [3]): Active
- AUC [4]: 517 µg·min/mL
- inhibition in vivo at 20 mg/kg (Colon [5]): > 80%
- Activity (Mus musculus [6]): Active
- Activity (Mus musculus [7]): Active
- Activity (Mus musculus [8]): Active
- Activity (Mus musculus [9]): Active
- Cmax [10]: 950 ng/mL
- inhibition in vivo at 20 mg/kg (Colon [11]): > 90%
- F [12]: 63%
- Activity (Lung [13]): Active
- Papp [14]: 34 10^-6 cm/s
- Papp [15]: 45 10^-6 cm/s
- AUC [16]: 256 µg·min/mL
- AUC [17]: 205 µg·min/mL
- Cmax ([18]; mouse, 24 h): 6400 ng/mL
- Activity (Mus musculus [19]): Active
- Activity (Mus musculus [20]): Active
- Activity (Mus musculus [21]): Active
- Activity (Mus musculus [22]): Active
- Activity (Colon [23]): Active
- Cmax [24]: 3000 ng/mL

SMILES: Cl.Nc1ncc(-c2cnc3ccc(C(=O)N4CCCCC4)cc3n2)cc1Cl
- Activity (Lung [3]): Active
- AUC at 24 h ([4]; CD-1, mouse): 2870 ng·h/mL
- Cmax ([18]; CD-1, mouse, read-out: Cmax): 3000 ng/mL
- Activity (Colon [23]): Active

SMILES: O=C(c1ccc2ncc(-c3ccc4c(=O)[nH]ccc4c3)nc2c1)N1CCCCC1
- solubility thermodynamic [1]: 4 µg/mL (≈ 10.4 µM)
- AUC [4]: 270 µg·min/mL
- Cmax ([18]; mouse, 24 h): 7400 ng/mL

The remaining lines, values ahead:

- solubility thermodynamic [1]: 14 µg/mL (≈ 38 µM)
SMILES: O=C(c1ccc2ncc(-c3ccc4cnccc4c3)nc2c1)N1CCCCC1

- solubility thermodynamic [1]: 55 µg/mL (≈ 149 µM)
SMILES: O=C(c1ccc2ncc(-c3ccc4ncccc4c3)nc2c1)N1CCCCC1
